Experimental data: ChEMBL document CHEMBL4725483, “Simultaneous Inhibition of SIRT2 Deacetylase and Defatty-Acylase Activities via a PROTAC Strategy” (ACS Med Chem Lett, 2020)
Active and inactive are the calls of the source. The calls are words filed in the database; no cut-off is given here.

Tests used:
[1] = biological target: T1, Protein cereblon/NAD-dependent protein deacetylase sirtuin-2 (Homo sapiens) (UniProt Q8IXJ6+Q96SW2); assay: Protac activity at CRBN/SIRT2 in human MCF7 cells assessed as SIRT2 degradation at 50 uM after 48 hrs by immunoblot analysis; format: cell-based
T1 sequence (Q96SW2 whole entry, looked up, one chain of several): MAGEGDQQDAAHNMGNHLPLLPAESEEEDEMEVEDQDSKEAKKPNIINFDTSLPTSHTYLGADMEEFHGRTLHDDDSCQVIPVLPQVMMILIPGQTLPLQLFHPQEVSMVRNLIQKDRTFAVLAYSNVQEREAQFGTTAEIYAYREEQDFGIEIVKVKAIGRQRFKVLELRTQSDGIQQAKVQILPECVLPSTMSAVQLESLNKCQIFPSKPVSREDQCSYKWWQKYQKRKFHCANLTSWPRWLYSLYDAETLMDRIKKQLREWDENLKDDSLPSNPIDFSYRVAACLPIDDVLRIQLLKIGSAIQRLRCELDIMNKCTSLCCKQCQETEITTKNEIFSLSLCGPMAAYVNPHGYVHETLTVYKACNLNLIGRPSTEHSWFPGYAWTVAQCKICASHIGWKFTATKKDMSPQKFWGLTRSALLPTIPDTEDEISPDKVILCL
Summary of the method: (§1)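 MCF7 cells given a range of concentrations below and above 5 μM (0.5 to 50 μM) for 48 h; SIRT2 measured by immunoblot against vehicle-treated cells.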

[2] = biological target: T2, NAD-dependent protein deacetylase sirtuin-2 (Homo sapiens, UniProt Q8IXJ6); assay: Inhibition of human SIRT2 defatty-acylation activity using peptide substrate preincubated in presence of NAD+ followed by substrate addition by HPLC analysis
T2 sequence (Q8IXJ6 whole entry): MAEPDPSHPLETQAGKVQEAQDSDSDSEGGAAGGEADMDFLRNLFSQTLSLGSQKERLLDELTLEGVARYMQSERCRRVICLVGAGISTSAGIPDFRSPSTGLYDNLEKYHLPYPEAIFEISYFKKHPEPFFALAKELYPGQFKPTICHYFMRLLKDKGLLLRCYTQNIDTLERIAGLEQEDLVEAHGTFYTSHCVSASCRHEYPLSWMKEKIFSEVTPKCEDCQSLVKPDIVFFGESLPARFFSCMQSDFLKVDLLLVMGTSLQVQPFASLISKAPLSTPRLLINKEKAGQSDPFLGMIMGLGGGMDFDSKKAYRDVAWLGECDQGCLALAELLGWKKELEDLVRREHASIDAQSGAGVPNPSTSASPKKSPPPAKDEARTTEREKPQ
Summary of the method: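 SIRT2 defatty-acylase reaction with compound at a range of concentrations. Compound was preincubated with NAD+ and SIRT2 before the peptide substrate was added. IC50 derived from the dose series.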

MDA-MB-231 [3] = assay: Cytotoxicity against human MDA-MB-231 cells assessed as reduction in cell viability at 1 uM after 72 hrs; format: functional, cell-based
[4] = biological target: T2, NAD-dependent protein deacetylase sirtuin-2; assay: Inhibition of human SIRT2 defatty-acylation activity using peptide substrate in presence of NAD+ by HPLC analysis
[5] = biological target: Protein cereblon/NAD-dependent protein deacylase sirtuin-5, mitochondrial (Homo sapiens) (UniProt Q9NXA8+Q96SW2); assay: Protac activity at CRBN/SIRT5 in human HEK293T cells assessed as abundance ratio at 5 uM incubated for 16 hrs by TMT global proteomics assay relative to DMSO; format: cell-based; conditions: HEK-293T
Protein cereblon/NAD-dependent protein deacylase sirtuin-5, mitochondrial (Homo sapiens), sequence (Q96SW2 whole entry, looked up): as the sequence (Q96SW2 whole entry, looked up, one chain of several) above
Protein cereblon/NAD-dependent protein deacylase sirtuin-5, mitochondrial (Homo sapiens), sequence (Q9NXA8 whole entry, looked up): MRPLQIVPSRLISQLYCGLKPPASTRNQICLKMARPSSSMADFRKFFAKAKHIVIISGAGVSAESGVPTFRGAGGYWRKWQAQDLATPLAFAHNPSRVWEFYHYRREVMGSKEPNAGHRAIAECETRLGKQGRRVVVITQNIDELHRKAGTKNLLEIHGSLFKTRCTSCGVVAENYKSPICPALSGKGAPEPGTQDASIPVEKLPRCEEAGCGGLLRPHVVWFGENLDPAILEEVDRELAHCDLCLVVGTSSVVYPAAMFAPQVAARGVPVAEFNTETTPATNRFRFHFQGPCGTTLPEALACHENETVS
Summary of the method: (§2)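 HEK 293T cells were treated for 16 h. Global proteome was quantified by Tandem Mass Tag labelling. The abundance ratio of each sirtuin was taken against DMSO-treated cells.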

MCF7 = assay: Cytotoxicity against human MCF7 cells assessed as reduction in cell viability at 1 uM after 72 hrs; format: functional, cell-based
MDA-MB-231 [6] = assay: Cytotoxicity against human MDA-MB-231 cells assessed as reduction in cell viability after 72 hrs; format: functional, cell-based
Summary of the method: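 Cells incubated with compound or thalidomide for 72 h; cell viability read out at the end of exposure.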

[7] = biological target: T1, Protein cereblon/NAD-dependent protein deacetylase sirtuin-2 (Homo sapiens); assay: Protac activity at CRBN/SIRT2 in human HEK293T cells stably expressing flag-tagged K-Ras4a assessed as inhibition of SIRT2 defatty-acylation at 1 uM incubated for 42 hrs followed by Alkyne-14 addition and measured after 6 hrs by immunoprecipitation based assay; format: cell-based; conditions: HEK-293T
Summary of the method: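 HEK 293T cells stably expressing Flag-K-Ras4a-G12V were treated with 1 μM compound for 42 h, then labelled with 50 μM Alk-14 for 6 h more. Flag-K-Ras4a was immunoprecipitated and a fluorescent dye attached by click chemistry. NH2OH was applied to strip cysteine fatty acylation, and lysine fatty acylation was measured by in-gel fluorescence and quantified relative to DMSO.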

[8] = biological target: T3, Protein cereblon/NAD-dependent protein deacetylase sirtuin-3, mitochondrial (Homo sapiens) (UniProt Q9NTG7+Q96SW2); assay: Protac activity at CRBN/SIRT3 in human MCF7 cells assessed as SIRT3 degradation at 5 to 10 uM after 48 hrs by immunoblot analysis; format: cell-based; conditions: dose microM 5-10, time 48.0 hrs
T3 sequence (Q96SW2 whole entry, looked up): as the sequence (Q96SW2 whole entry, looked up, one chain of several) above
T3 sequence (Q9NTG7 whole entry, looked up): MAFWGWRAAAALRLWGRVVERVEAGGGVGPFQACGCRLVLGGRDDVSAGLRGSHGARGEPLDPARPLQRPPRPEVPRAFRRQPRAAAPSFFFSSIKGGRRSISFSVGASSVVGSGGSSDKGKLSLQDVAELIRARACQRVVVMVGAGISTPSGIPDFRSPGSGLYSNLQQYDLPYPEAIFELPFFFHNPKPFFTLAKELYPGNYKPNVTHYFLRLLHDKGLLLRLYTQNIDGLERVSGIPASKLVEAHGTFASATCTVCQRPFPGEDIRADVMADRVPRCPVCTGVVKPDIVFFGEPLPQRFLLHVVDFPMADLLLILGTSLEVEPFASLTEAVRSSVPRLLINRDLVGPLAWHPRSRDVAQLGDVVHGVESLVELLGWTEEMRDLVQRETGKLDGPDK
Summary of the method: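 MCF7 or BT-549 cells exposed to inhibitor at the indicated concentrations for 48 h; SIRT1, SIRT2 and SIRT3 levels read by immunoblot.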

[9] = biological target: T1, Protein cereblon/NAD-dependent protein deacetylase sirtuin-2 (Homo sapiens); assay: Protac activity at CRBN/SIRT2 in human MDA-MB-468 cells assessed as SIRT2 degradation after 48 hrs by immunoblot analysis; format: cell-based
Summary of the method: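 In MDA-MB-231 and MDA-MB-468 cells, SIRT2 was assessed by immunoblot after compound treatment.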

[10] = biological target: T4, Protein cereblon/NAD-dependent protein deacetylase sirtuin-1 (Homo sapiens) (UniProt Q96EB6+Q96SW2); assay: Protac activity at CRBN/SIRT1 in human HEK293T cells assessed as abundance ratio at 5 uM incubated for 16 hrs by TMT global proteomics assay relative to DMSO; format: cell-based; conditions: HEK-293T
T4 sequence (Q96EB6 whole entry, looked up): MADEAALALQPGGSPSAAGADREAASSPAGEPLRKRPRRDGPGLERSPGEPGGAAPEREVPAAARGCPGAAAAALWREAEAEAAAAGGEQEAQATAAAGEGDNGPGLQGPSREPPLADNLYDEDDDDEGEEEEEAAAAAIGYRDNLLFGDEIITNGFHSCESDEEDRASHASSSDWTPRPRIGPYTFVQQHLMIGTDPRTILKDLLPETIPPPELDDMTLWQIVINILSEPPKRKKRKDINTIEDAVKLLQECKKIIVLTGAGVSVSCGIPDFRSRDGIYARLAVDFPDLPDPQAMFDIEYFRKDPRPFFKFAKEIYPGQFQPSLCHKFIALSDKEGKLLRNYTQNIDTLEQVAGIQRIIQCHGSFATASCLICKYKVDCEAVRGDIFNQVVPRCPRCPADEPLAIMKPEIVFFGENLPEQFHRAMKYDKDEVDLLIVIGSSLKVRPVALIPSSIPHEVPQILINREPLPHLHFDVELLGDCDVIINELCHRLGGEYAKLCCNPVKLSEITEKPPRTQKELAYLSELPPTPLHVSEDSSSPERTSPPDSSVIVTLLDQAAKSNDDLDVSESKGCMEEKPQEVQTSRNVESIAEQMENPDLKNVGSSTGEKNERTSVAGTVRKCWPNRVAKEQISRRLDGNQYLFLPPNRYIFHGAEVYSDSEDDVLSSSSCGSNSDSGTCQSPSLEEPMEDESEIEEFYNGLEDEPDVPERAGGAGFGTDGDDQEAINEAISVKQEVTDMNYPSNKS
T4 sequence (Q96SW2 whole entry, looked up): as the sequence (Q96SW2 whole entry, looked up, one chain of several) above
Summary of the method: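 HEK 293T cells given 5 μM compound for 16 h. Global proteomics used Tandem Mass Tag labelling, and each sirtuin's abundance is given as a ratio of treated to DMSO-treated cells.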

[11] = biological target: T1, Protein cereblon/NAD-dependent protein deacetylase sirtuin-2 (Homo sapiens); assay: Protac activity at CRBN/SIRT2 in human MCF7 cells assessed as SIRT2 degradation at 5 uM preincubated with proteasome inhibitior MG132 for 2 hrs followed by compound addition measured after 16 hrs by immunoblot analysis; format: cell-based
Summary of the method: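 Proteasome dependence: MCF7 cells pretreated 2 h with 5 μM MG132, then cotreated with 5 μM compound plus 5 μM MG132 for 16 h more; SIRT2 detected by immunoblot.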

[12] = biological target: T1, Protein cereblon/NAD-dependent protein deacetylase sirtuin-2 (Homo sapiens); assay: Protac activity at CRBN/SIRT2 in human MCF7 cells assessed as SIRT2 degradation at 0.5 uM after 48 hrs by immunoblot analysis; format: cell-based; summary of the method: as §1
[13] = biological target: NAD-dependent protein deacylase sirtuin-6 (Homo sapiens, UniProt Q8N6T7); assay: Inhibition of human SIRT6 deacetylation activity using H3K9Ac as substrate preincubated for 15 mins in presence of NAD+ followed by substrate addition by HPLC analysis
NAD-dependent protein deacylase sirtuin-6, sequence (Q8N6T7 whole entry): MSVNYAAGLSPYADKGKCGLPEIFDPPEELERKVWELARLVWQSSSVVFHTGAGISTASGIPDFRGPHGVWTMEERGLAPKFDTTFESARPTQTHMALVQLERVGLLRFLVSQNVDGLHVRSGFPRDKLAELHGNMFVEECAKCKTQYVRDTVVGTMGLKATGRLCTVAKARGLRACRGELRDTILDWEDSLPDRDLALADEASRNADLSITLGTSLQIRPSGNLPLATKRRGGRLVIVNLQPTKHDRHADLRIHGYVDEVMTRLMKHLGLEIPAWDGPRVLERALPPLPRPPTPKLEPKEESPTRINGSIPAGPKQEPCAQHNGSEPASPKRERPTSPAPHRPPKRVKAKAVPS
Summary of the method: (§3)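 In vitro sirtuin reaction mixture with compound at a range of concentrations. Compound was preincubated with NAD+ and the enzyme before the substrate peptide was added. IC50 taken from the concentration series.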

[14] = biological target: T2, NAD-dependent protein deacetylase sirtuin-2; assay: Inhibition of human SIRT2 deacetylation activity using H3K9Ac as substrate preincubated for 15 mins in presence of NAD+ by HPLC analysis; summary of the method: as §3
Homo sapiens = species: Homo sapiens; assay: Selectivity ratio of IC50 for inhibition of human SIRT1 deacetylation activity to IC50 for inhibition of human SIRT2 deacetylation activity
Summary of the method: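 Ratio of SIRT1 deacetylase IC50 to SIRT2 deacetylase IC50, both measured with compound, NAD+ and enzyme preincubated before peptide substrate addition.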

[15] = biological target: T3, Protein cereblon/NAD-dependent protein deacetylase sirtuin-3, mitochondrial (Homo sapiens); assay: Protac activity at CRBN/SIRT3 in human HEK293T cells stably expressing flag-tagged K-Ras4a-G12V assessed as inhibition of SIRT2 defatty-acylation at 1 uM incubated for 48 hrs by immunoblot analysis; format: cell-based; conditions: HEK-293T
Summary of the method: (§4)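 HEK 293T cells stably overexpressing Flag-tagged K-Ras4a-G12V (confirmed by pan-Ras blot) were exposed to 1 μM compound for 48 h. SIRT1, SIRT2 and SIRT3 levels were then read by immunoblot.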

[16] = biological target: Protein cereblon/NAD-dependent protein deacylase sirtuin-6 (Homo sapiens) (UniProt Q8N6T7+Q96SW2); assay: Protac activity at CRBN/SIRT6 in human HEK293T cells assessed as abundance ratio at 5 uM incubated for 16 hrs by TMT global proteomics assay relative to DMSO; format: cell-based; conditions: HEK-293T; summary of the method: as §2
Protein cereblon/NAD-dependent protein deacylase sirtuin-6 (Homo sapiens), sequence (Q8N6T7 2-355 limits assumed): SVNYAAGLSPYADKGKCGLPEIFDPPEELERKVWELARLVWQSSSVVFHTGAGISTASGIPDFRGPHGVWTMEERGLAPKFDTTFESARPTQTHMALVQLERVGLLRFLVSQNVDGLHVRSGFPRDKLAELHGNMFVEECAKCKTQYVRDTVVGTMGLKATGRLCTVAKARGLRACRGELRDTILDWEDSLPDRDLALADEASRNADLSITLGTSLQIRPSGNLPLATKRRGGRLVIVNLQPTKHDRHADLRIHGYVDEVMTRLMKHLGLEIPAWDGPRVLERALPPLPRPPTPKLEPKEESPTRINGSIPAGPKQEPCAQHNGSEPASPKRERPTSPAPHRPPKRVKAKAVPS
Protein cereblon/NAD-dependent protein deacylase sirtuin-6 (Homo sapiens), sequence (Q96SW2 whole entry partner): as the sequence (Q96SW2 whole entry, looked up, one chain of several) above

[17] = biological target: T4, Protein cereblon/NAD-dependent protein deacetylase sirtuin-1 (Homo sapiens); assay: Protac activity at CRBN/SIRT1 in human HEK293T cells stably expressing flag-tagged K-Ras4a-G12V assessed as inhibition of SIRT2 defatty-acylation at 1 uM incubated for 48 hrs by immunoblot analysis; format: cell-based; conditions: HEK-293T; summary of the method: as §4

**Q.** Which results are given for `CCCCCCCCCCCCCC(=S)NCCCC[C@H](NC(=O)CCOCCOCCOCCOCCNc1cccc2c1C(=O)N(C1CCC(=O)NC1=O)C2=O)C(=O)Nc1ccccc1` (some centres undefined)?
**A.** Activity [1]: inactive; IC50 [2]: 110 nM; Activity (MDA-MB-231 [3]): inactive; IC50 [4]: > 83000 nM; Activity [5]: inactive; Activity (MCF7): inactive; Activity (MDA-MB-231 [6]): Active; Activity [7]: Active; Activity [8]: inactive; Activity [9]: Active; Activity [10]: inactive; Activity [11]: inactive; Activity [12]: Active; IC50 [13]: > 83000 nM; IC50 [14]: 78 nM; Ratio IC50 (Homo sapiens): 500; Activity [15]: inactive; Activity [16]: inactive; Activity [17]: inactive
